Rows were chosen to be rich in hits. Some 4.5% of all compounds tested hit in one or more screens of this group.
GPR7 antag – antagonists of human GPR7 (neuropeptides B/W receptor 1); P48145; inhibition, % at 4.4 µM; 290,000 tested, 1.1% active; AID 1861; GPR7-expressing cells, fluorescence antagonist assay; in the data active means inhibition above about 16%, passing the limit was not always enough;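 further: cells stimulated with the agonist NPW; 0% = agonist with vehicle and 100% = vehicle without agonist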
Target sequence (P48145 whole entry, looked up): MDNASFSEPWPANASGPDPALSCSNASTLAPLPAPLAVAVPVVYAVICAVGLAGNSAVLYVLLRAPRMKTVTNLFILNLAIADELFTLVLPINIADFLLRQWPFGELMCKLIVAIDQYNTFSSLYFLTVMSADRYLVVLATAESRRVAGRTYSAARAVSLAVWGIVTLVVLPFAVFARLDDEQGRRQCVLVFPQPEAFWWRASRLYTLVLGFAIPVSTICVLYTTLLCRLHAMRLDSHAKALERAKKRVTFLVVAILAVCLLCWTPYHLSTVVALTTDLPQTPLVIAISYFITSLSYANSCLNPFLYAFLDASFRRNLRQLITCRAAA
OX1R antag-1 – antagonists of human orexin 1 receptor; 330,000 tested, 0.43% active; O43613; inhibition, % at 5 µM; CHO/OX1R cells, Fluo-8 calcium fluorescence, orexin A;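 active means inhibition above its plate's threshold, mean inhibition of all tested compounds on the plate plus 3 SD, cut at about 37% in these data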;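 further: 0% = orexin A challenge wells and 100% = SB-334867-A antagonist wells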
TAAR1 ag – agonists of human TAAR1. Q96RJ0. CHO RD-HGA16 TAAR1, Fluo-8 calcium fluorescence; vehicle wells 0%, saturating PEA agonist 100%. activation, % at 3 µM. 360,000 tested, 0.99% active. AID 624467;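 active means activation above the mean activation of all test compounds in the run plus 3 SD, cut at about 38% in these data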
Target sequence (Q96RJ0 whole entry, looked up): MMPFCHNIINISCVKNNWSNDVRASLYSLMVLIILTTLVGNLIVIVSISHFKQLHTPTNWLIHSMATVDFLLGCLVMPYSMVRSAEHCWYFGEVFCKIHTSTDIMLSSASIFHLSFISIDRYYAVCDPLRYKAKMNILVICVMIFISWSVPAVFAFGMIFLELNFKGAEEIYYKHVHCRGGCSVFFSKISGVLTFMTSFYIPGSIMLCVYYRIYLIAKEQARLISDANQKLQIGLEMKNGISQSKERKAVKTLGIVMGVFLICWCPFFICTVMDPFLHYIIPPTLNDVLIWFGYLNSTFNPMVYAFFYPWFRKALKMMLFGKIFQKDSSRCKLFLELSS
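Repeats: no replicates (n 1) | Material: CHO-derived RD-HGA16 cells with stable Gα16 and human TAAR1 | Technique: Kinetic Fluo-8 calcium fluorescence | Schedule: 17-24 h seeding, 75 min 37 °C dye, 30 min RT | Evaluation: % activation from peak over basal fluorescence ratio, DMSO-to-PEA scaled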
CHO parental Ca – counter-screen: ATP calcium response change in parental CHO cells | AID 463079 | parental CHO-K1, ATP-induced calcium, Fluo-8 fluorescence | 330,000 tested, 0.63% active | inhibition, % at 5.6 µM;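 active means inhibition above that plate's mean sample inhibition plus 3 SD, cut at about 26% in these data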;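 further: 0% = ATP-challenged DMSO wells and 100% = DMSO wells without ATP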
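Material – parental CHO cells · Reagent – ATP stimulus · Compound – single nominal dose of 5.6 µM per compound · Detection – Fluo-8 fluorescence · Read-out basis – percent inhibition of calcium signal · Controls – ATP-challenged DMSO wells low, unchallenged DMSO wells high · Repeats – no replicates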
TAAR1 antagonist – antagonists of human TAAR1. Q96RJ0. CHO RD-HGA16 TAAR1, Fluo-8 calcium fluorescence, antagonist. inhibition, % at 3 µM. 360,000 tested, 1.5% active;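 active means inhibition above a per-plate cutoff, the mean inhibition of test compounds on that plate plus 3 SD, cut at about 49% in these data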;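 further: 0% = DMSO plus EC80 beta-PEA response and 100% = DMSO alone without agonist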
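System: CHO RD-HGA16 cells bearing hTAAR1. Reagent: EC80 β-phenethylamine stimulus. Schedule: seeding 17-24 h prior, 75-min 37 °C, 30-min RT dye loading. Signal: Fluo-8 intracellular calcium dye fluorescence, real-time kinetic reads. Read-out: % inhibition from peak post-agonist over basal fluorescence ratio. Benchmarks: vehicle wells and EC80 agonist wells. Replicates: n of 1.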
OX1R antag-2 – OX1R (human) antagonism | AID 485270 | inhibition, % at 6.6 µM | 330,000 tested, 1.8% active | OX1R-expressing cells, FRET antagonist read-out; in the data active means inhibition mostly above about 38%, no sharp cut-off; inactive means mostly below about 40%;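 further: 0% = agonist challenge alone and 100% = reference antagonist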
* marks the source's active call; other numbers are inactive results; . = no result given.

SMILES	GPR7 antag	OX1R antag-1	TAAR1 ag	CHO parental Ca	TAAR1 antagonist	OX1R antag-2
Cn1cc([C@]2(O)C(=O)Nc3ccc(OC(F)(F)F)cc32)c2ccccc21	.	.	41*	.	40	.
O=c1oc2ccccc2cc1-c1nc(-c2cccs2)cs1	-12	3	3	-30	14	51*
COc1ccc(NC(=O)c2ccc(NC(=O)CCS(=O)(=O)c3cccs3)cc2)cc1	-2	-7	22	5	53*	17
COC(=O)[C@]12CCCCC=C1N(CCc1ccc(OC)c(OC)c1)C(=O)[C@H](CC(=O)N1CCC(c3ccccc3)CC1)C2	.	.	5	.	67*	.
COC(=O)[C@]12C[C@H](CC(=O)NCc3cccc4ccccc34)C(=O)N(CCc3ccc(OC)c(OC)c3)C1=C[C@H](C(C)(C)C)O[C@@H]2C	.	.	3	.	-14	.
Cc1cccc2sc(N(CCCN(C)C)C(=O)c3nc4ccccc4s3)nc12	-2	-7	1	-2	-10	29
CCS(=O)(=O)c1ccc(O)c(NC(=O)Nc2ccc(C(C)(C)C)cc2)c1	1	-25	2	5	-31	11
Cc1ccc(-n2c(-c3ccccc3)c[n+]3c2CCC3)cc1	10	-6	6	-9	-4	23
CC(Oc1cccc(Cl)c1)C(=O)Nc1ccc(S(=O)(=O)N(C)C2CCN(C)CC2)cc1 (stereo not drawn)	.	10	42*	-2	11	1
COC(=O)[C@]12CCCCC=C1N(Cc1cccc3ccccc13)C(=O)[C@H](CC(=O)N1CCSCC1)C2	.	.	12	.	53*	.
Cc1ccc2c(c1)c1c(n2CC(O)CNC(CO)(CO)CO)CCCC1 (stereo not drawn)	-2	8	1	6	-15	11
Cc1cccc(-c2cc(C(=O)NCc3ccccn3)c3ccccc3n2)c1	-6	-23	11	-13	53*	14
CN(CCOc1ccccc1)C(=O)c1cc([N+](=O)[O-])cc([N+](=O)[O-])c1	2	-13	10	-9	8	38*
Nc1ncnc(N)c1NC(=O)c1ccccc1	.	.	2	.	-28	.
COc1ccc(-c2cc(C(=O)Nc3cc(Cl)ccc3O)no2)cc1	8	-20	0	-5	-1	-8
O=C1[C@H](c2ccccc2)[C@@H](c2ccncc2)N1c1ccncc1	.	.	1	.	-12	.
Cc1nc2c(ccc3nc(NC(=O)c4ccc5c(c4)OCCO5)sc32)s1	0	20	3	-19	-10	64*
CC(C)c1ccc(NC(=O)CCS(=O)(=O)c2cccc3nonc23)cc1	-3	-15	-1	-3	-15	20
COCCNc1nc(NCc2cccs2)nc2ccsc12	.	.	122*	.	104*	.
NC(Cc1ccc(Cl)cc1)c1csc(Nc2ccc(C(F)(F)F)cn2)n1 (stereo not drawn)	.	.	45*	.	33	.
Cc1cc(C(=O)COC(=O)c2ccc[nH]c2=O)c(C)n1CCc1ccc(F)cc1	-5	-10	14	-7	0	20
CCCC(=O)Nc1cccc(NC(=O)c2ccc([N+](=O)[O-])cc2Cl)c1	-10	-23	2	-8	2	62*
CCOC(=O)C1=NN(C(=O)c2ccccc2)C(O)(c2ccc(C)cc2)C1 (stereo not drawn)	-5	-28	38*	-17	-14	17
COc1ccc(N/C=C2\CCc3ccccc3C2=O)cc1	19	-34	9	3	12	39*
NC1=NC[C@H](Cc2ccc(O)cc2)N1CCCCC1CCCCC1	.	-7	9	-6	-2	23
SMILES	GPR7 antag	OX1R antag-1	TAAR1 ag	CHO parental Ca	TAAR1 antagonist	OX1R antag-2
CN1OC[C@@H]2CN(CC3CCCCC3)[C@H](c3ccc(-c4ccc(C#N)cc4)cc3)C[C@@H]21	.	.	3	.	-37	.
CCc1ccc(OCCSc2nc3ccccc3n2CCC(=O)O)cc1	-12	4	4	-7	-7	32
COc1ccccc1NCC(O)Cn1c2ccccc2c2ccccc21 (stereo not drawn)	6	-3	6	-11	25	35
COc1cccc(C(c2nnnn2Cc2ccccc2)N2CCN(C3CCCC3)CC2)c1OC (stereo not drawn)	1	-25	24	1	53*	15
CCOC(=O)c1ccc(NC(=O)c2nc[nH]c2C(=O)NCCCCCNC(=O)OC(C)(C)C)cc1	.	-39	14	-9	56*	10
COC(=O)[C@@]1(C(C)C)N=C(c2cc(OC)c(OC)c(OC)c2)[C@]2(O1)C(=O)N(C)c1ccc(Cl)cc12	.	.	5	.	-1	.
COc1ccc(C(C(=O)NCC2CCCO2)N(Cc2ccco2)C(=O)c2snc(C(N)=O)c2N)cc1OC (stereo not drawn)	-10	-16	10	0	24	20
COC(=O)C1=C(C)N(Cc2cccc(C(F)(F)F)c2)C(=NCc2cc(OC)c(OC)c(OC)c2)NC1c1cccc(C(F)(F)F)c1 (stereo not drawn)	.	.	4	.	-5	.
COCCNc1nc(-c2ccc(Cl)cc2C)c2sccc2n1	.	.	2	.	23	.
CCN=C1NC(c2ccccc2C(F)(F)F)C(C(=O)OC)=C(C)N1C (stereo not drawn)	.	.	0	.	0	.
CC(C)C[C@H](NC(=O)c1ccco1)C(=O)N1CCC[C@H]1C(=O)NCc1ccccc1	.	.	6	.	-17	.
COc1ccc(NC(=O)CN(C)S(=O)(=O)c2ccc3c(c2)CC(C)N3C(C)=O)cc1OC (stereo not drawn)	-9	-10	4	-3	6	5
CCC(C)Sc1ccc(-c2nc3ccc(C)cn3c2NCc2ccccc2)cc1OC (stereo not drawn)	.	56*	.	35	.	56
COCCCn1c(=N)c(C(=O)NCC2CCCO2)cc2c(=O)n3cccc(C)c3nc21 (stereo not drawn)	-1	0	0	-8	3	64*
Cc1ccc(-c2cc(C(=O)N/N=C/c3ccccc3)n[nH]2)o1	-3	-17	2	-8	1	20
COc1cccc(CNc2ccc(S(=O)(=O)Nc3nccs3)cc2)c1O	17*	-10	8	-6	12	4
CN(C(=O)CN1C(=O)c2ccc([N+](=O)[O-])cc2C1=O)C1CCCCC1	.	-7	6	-9	-4	64*

Screening results (PubChem BioAssay)
